SF1 activator = activates the human nuclear receptor SF-1; activation, % at 10 µM; CHO-K1 Gal4-SF-1 LBD luciferase reporter; % increase over DMSO SF-1-specific signal; actives 1.9% (n = 65,000);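 active means activation above the mean activation of all tested compounds plus 3 SD, cut at about 50% in these data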
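Test system: CHO-K1 cells co-transfected with Gal4 DBD–human SF-1 LBD, 5xGal4 luciferase reporter. Quantity: 4,000 cells per well. Compound: 10 µM only. Incubation: compound added 1 h post-seeding, 20 h exposure at 37 °C, 5% CO2. Detection: SteadyLite luciferase luminescence. Replication: one test per compound.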
RORa activator = RORA (human) activation; P35398; CHO-K1 Gal4-RORA LBD luciferase reporter, luminescence; percent increase over mock-subtracted basal signal; activation, % at 10 µM; actives 1.5% (n = 65,000);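 active means activation above the mean of all tested compounds plus 3 SD, cut at about 49% in these data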;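 further: 0% = DMSO-treated RORA cells and 100% = added signal equal to DMSO minus mock-transfected cells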
Target sequence (P35398 whole entry, looked up, the tested form may be a part): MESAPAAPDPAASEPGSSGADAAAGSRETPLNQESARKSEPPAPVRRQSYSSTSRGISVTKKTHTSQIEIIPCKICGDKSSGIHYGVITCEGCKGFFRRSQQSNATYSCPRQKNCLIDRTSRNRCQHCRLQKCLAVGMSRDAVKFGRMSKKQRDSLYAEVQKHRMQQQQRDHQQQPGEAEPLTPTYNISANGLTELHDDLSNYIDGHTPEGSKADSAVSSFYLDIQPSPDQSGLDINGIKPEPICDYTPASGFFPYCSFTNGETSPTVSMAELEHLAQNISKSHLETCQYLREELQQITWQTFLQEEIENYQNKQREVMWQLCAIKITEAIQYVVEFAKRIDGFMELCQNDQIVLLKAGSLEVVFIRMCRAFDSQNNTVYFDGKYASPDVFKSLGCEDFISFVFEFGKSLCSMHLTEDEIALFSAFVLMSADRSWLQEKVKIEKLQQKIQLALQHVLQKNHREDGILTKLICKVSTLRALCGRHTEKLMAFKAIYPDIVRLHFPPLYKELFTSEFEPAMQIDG
WNV protease inh = WNV NS2B-NS3 proteinase inhibition. P06935. z-score (no concentration beside the values). actives 0.18% (n = 65,000). WNV NS2B-NS3 protease, fluorogenic substrate Ex360/Em465; hits give low values; in the data active means z-score below about -3
MT1-MMP txn act = MT1-MMP promoter transcription activation; HT1080 MT1-MMP promoter luciferase reporter, luminescence, overnight; hits give high values; actives 0.16% (n = 86,000); AID 750; activation factor at 10 µM;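 active means activation factor of at least 2 for MT1-MMP transcription at 10 µM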
MMP13 inh = inhibitors of human MMP13; P45452; MMP-13 fTHP FRET cleavage, Mca fluorescence; inhibition, % at 4 µM; actives 0.07% (n = 65,000); AID 570;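 active means inhibition above the mean of compound-free control plate wells plus 3 SD, cut at about 14% in these data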;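 further: 0% = DMSO wells and 100% = wells with reference MMP-13 inhibitor after basal subtraction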
Starred values were filed as active, the others as inactive; x = no result shown. Compounds with a hit are over-represented: about 2.3% of the library has one in this group of screens.

SMILES	SF1 activator	RORa activator	WNV protease inh	MT1-MMP txn act	MMP13 inh
COc1ccc2oc(C(=O)c3ccccc3)c(N)c2c1	x	x	x	2.1*	x
COc1ccc(-c2nnc(SCC(=O)c3cc(C)n(Cc4cccs4)c3C)o2)cc1	-12	7	0.08	1.1	-2
c1ccc(-c2csc(Nc3cccnc3)n2)nc1	57*	24	-0.5	1.6	6
Brc1ccc(-c2nc(-c3ccccc3)no2)o1	63*	68*	-0.08	1.3	-2
O=C(Nc1ccc(-c2cn3ccsc3n2)cc1)C1CCCC1	58*	30	-1.3	0.5	4
Cn1cccc1CNC(=O)Nc1ccccc1	x	x	x	1.3	x
O=C1C(C=NCc2cccnc2)=C(O)c2ccccc21	45	53*	-0.56	0.9	0
Cc1nc2ccc(C(=O)c3ccccc3)cc2[nH]1	57*	13	0.43	1.4	0
CCOC(=O)c1cnc(SC)nc1Sc1ccccc1	x	x	x	1.1	x
CC(C)(C)NC(=O)Nc1ccc2nccnc2c1	49	90*	0.49	1.3	-105
Cc1cccc(OCCn2c(=O)n(C)c3ccccc32)c1	81*	67*	0.68	1.4	4
COC(=O)c1ccc(CSc2nnc(SCc3ccc(C(=O)OC)o3)s2)o1	8	-9	-3.5*	1.1	-1
CCN(CC)c1ccc(-c2nc3cnccc3n2C)cc1	37	67*	0.01	1.7	-31
Cc1ccc(N2C(=O)C3ON(c4ccccc4)C(c4ccncc4)C3C2=O)c(C)c1 (stereo unspecified)	-4	-11	-0.38	1.1	0
CN1C(=O)C(C(=O)NC(C)(C)C)C2c3ccccc3OC13CCCCC23 (stereo unspecified)	3	-4	-1.1	1	0
O=C(CCc1ccccc1)Nc1ccc(Cl)cn1	60*	38	0.93	0.8	3
COC(=O)C1(Cc2ccccc2)C2c3cc(C(=O)N4CCCC4)n(Cc4ccc(OC(F)(F)F)cc4)c3CC2CN1C(=O)c1ccccc1 (stereo unspecified)	x	x	x	1.2	x
c1ccc(OCCn2cnc3ccccc32)cc1	-3	-5	0.57	1.1	-3
Cc1ccccc1Cn1ccc(NC(=O)c2onc(C)c2Cl)n1	11	87*	0.0058	1.4	5
COC(=O)c1cccc(S(=O)(=O)N2CCN(c3nc4ccccc4s3)CC2)c1	-10	10	0.11	1	3
O=C1C(C=NCc2ccncc2)=C(O)c2ccccc21	x	x	x	1.4	x
O=C(CN1C(=O)c2ccccc2S1(=O)=O)N1CCOCC1	-8	-25	2.4	2.1*	4
Cc1nc2c3cnn(-c4ccc(C)c(C)c4)c3ncn2n1	65*	44	0.23	1.3	-9
O=C(C1=COCCO1)N1CCN(C(c2ccccc2)c2ccccc2)CC1	-10	-24	-1.8	1.3	-1
O=C1Cc2ccccc2N1c1c(Cl)cccc1Cl	x	x	x	2.2*	x
SMILES	SF1 activator	RORa activator	WNV protease inh	MT1-MMP txn act	MMP13 inh
Cc1cc(C(=O)CSc2nc3ccccc3[nH]2)c(C)n1C	61*	59*	0.53	1	1
CC1CC(C)CN(c2ncnc3c2cnn3-c2ccc(Cl)cc2)C1 (stereo unspecified)	71*	54*	-0.91	1.4	7
O=C(COc1ccc(Cl)cc1Cl)NC1CCSC1=O (stereo unspecified)	58*	23	-0.86	1.8	1
CCOc1ccc(Nc2nc(Cc3nnc(SCC(=O)NCc4ccco4)n3CC)cs2)cc1	0	9	0.08	1.2	0
COc1ccc(-c2nnn(CC(=O)Nc3sc4c(c3C#N)CCCC4)n2)cc1	1	-13	0.4	1.2	3
O=C(OCc1nc2ccccc2s1)C1CCN(S(=O)(=O)c2cccs2)CC1	35	14	-1.7	1.8	-24
COc1ccc(-n2ncc3c(NCC4CCCO4)ncnc32)cc1 (stereo unspecified)	x	x	x	1.5	x
COc1cccc(-c2cc(C(=O)N3CCN(c4ncccn4)CC3)c3ccccc3n2)c1	16	-2	0.46	1.5	-15
O=c1sc(N2CCN(c3ccccc3F)CC2)nc2ccsc12	72*	60*	0.63	1.4	4
c1ccc(-n2ncc3c(NCC4CCCO4)ncnc32)cc1 (stereo unspecified)	81*	57*	1.7	1.5	-13
CN(C)c1ccc(NC(=O)Nc2cccc(Cl)c2)cc1	64*	3	-0.24	1.4	1
O=C(Nc1ccc(O)cc1)c1cc2n(n1)C(C(F)(F)F)CC(c1ccco1)N2 (stereo unspecified)	40	23	-0.6	0.9	-4
O=C(Nc1ccc(-c2nc3ncccc3o2)cc1)c1ccc(Br)o1	-23	-20	0.7	1.2	-20
Cc1ccc(-c2noc(COc3ccccc3C)n2)cc1	2	12	0.49	1.3	8
CCOc1ccc2nc(-c3ccccc3)[nH]c2c1	27	67*	0.45	0.6	-222
CNC(=O)c1sc2nc(-c3ccc(OC)cc3)cn2c1C	27	62*	0.67	1.3	-3
COc1ccc(NC(=O)CSc2nnc(C3CC3)n2-c2ccccc2)cc1	x	x	x	1	x
COc1ccc(C(CC(=O)Nc2nccs2)n2cccc2)cc1 (stereo unspecified)	55*	48	-0.33	1	1
Clc1ccc(CSc2nnc(-c3ccccn3)n2Cc2ccco2)c(Cl)c1	2	-8	1.2	1.1	-2
O=C(Cn1cnc2ccccc2c1=O)NCc1ccco1	6	19	-0.92	1.2	0
CCC(C)c1ccc(NC(=O)C2CC2)cc1 (stereo unspecified)	41	4	-0.78	1.7	-3
COc1cccc(OCc2nc3ncc(Br)cc3[nH]2)c1	76*	60*	-0.51	1.4	1
CCOC(=O)c1ccccc1NC(=O)CSc1nnnn1C1CCCCC1	5	54*	-0.32	1	2
S=C(N=Nc1ccccc1)NNc1ccccc1	36	37	1.6	1.9	3
CCC1CCCCN1C(=O)CSc1nnc(-c2cccs2)o1 (stereo unspecified)	40	44	-0.23	1.7	3
SMILES	SF1 activator	RORa activator	WNV protease inh	MT1-MMP txn act	MMP13 inh
CCOC(=O)CN1C(=O)C(Sc2nnc(-c3ccccc3OC)s2)CCc2ccccc21 (stereo unspecified)	x	x	x	1.3	x
Cc1ccccc1-c1noc(-c2ccc(O)cc2)n1	33	101*	-1.5	1.1	-1
Cc1c(Br)cc(C(=O)NCc2ccco2)c(C)c1C	-6	-26	0.87	1.2	-1
CCOC(=O)CNC(=O)C(Cc1ccccc1)NS(=O)(=O)c1cccs1 (stereo unspecified)	0	-4	-3.4*	1.1	-3
CCN1CCN(c2nc3c(c(=O)[nH]c(=O)n3C)n2CCCSc2ncccn2)CC1	-6	-14	-3.8*	1.2	7
CCOc1ccc(-c2nc(C#N)c(NC3CC3)o2)cc1	9	63*	1.4	1.2	-90
Cc1cc(C)n(-c2ccc(C(=O)Nc3ccc4c(c3)OCCO4)cc2)n1	35	75*	1.9	1.1	-4
CC1(C)Cc2[nH]c(=O)c(C#N)cc2CS1	5	4	-0.59	1.1	-9
O=C1CC(c2ccc3c(c2)OCO3)C2=C(CCCC2=O)N1 (stereo unspecified)	-12	-14	-0.55	1.1	-5
CCn1cc(Br)c(C(=O)Nc2cccc(SC)c2)n1	50*	48	0.17	1.6	5

High-throughput results as filed in PubChem BioAssay.
